From ChEMBL document CHEMBL1149639, “Anti-tumor agents 255: novel glycyrrhetinic acid-dehydrozingerone conjugates as cytotoxic agents” (2007) come the findings set out here.

Common to all, as to assay type: functional
The subject of test [1] is KB. Put plainly: Cytotoxicity against human KB cells by sulforhodamine B assay. The settings on record: for EC50: read-out: ED50 (the source's name). An outline of the steps: (§1)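 Sulforhodamine B assay after Rubinstein et al. Cells grown at 37 °C, humidified 5% CO2, in RPMI-1640 with 10% (v/v) FBS and 100 μg/mL kanamycin. Seeding density set per line to give final A562 of 1-2.5. Stocks in DMSO, final DMSO <1% (v/v). Two-day drug exposure, absorbance at 562 nm. ED50 (50% absorbance reduction vs untreated) interpolated from dose-response. Tests in duplicate.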
On the technique in general: The SRB assay estimates cell density from bound dye.

In test [2] the test system is KB-VIN. In words: (§2) Cytotoxicity against human KB-VIN cells by sulforhodamine B assay. An outline of the steps:
as §1

Test [3] deals with 1A9. In words: Cytotoxicity against human 1A9 cells. The settings on record: for EC50: read-out: ED50 (the source's name). In outline:
as §1

Test [4] has as its system LNCaP. In words: Cytotoxicity against human LN-Cap cells. The settings on record: read-out: ED50 (the source's name). In outline: as §1
For test [5], the system named is A549. Put plainly: Cytotoxicity against human A549 cells. The conditions noted are these: for EC50: read-out: ED50 (the source's name). An outline of the steps: as §1
The subject of test [6] is DU-145. Put plainly: Cytotoxicity against human DU145 cells. The conditions noted are these: read-out: ED50 (the source's name). An outline of the steps:
as §1

The test system of test [7] is KB. In words: Cytotoxicity against human KB cells. The conditions noted are these: for EC50: read-out: ED50 (the source's name). In outline: as §1
Test [8] concerns KB-VIN. Put plainly: (§3) Cytotoxicity against human KB-VIN cells. An outline of the steps: as §1
Test [9] deals with HCT-8. Put plainly: Cytotoxicity against human HCT8 cells. The settings on record: read-out: ED50 (the source's name). In outline:
as §1

The subject of test [10] is PC-3. Put plainly: Cytotoxicity against human PC3 cells. The conditions noted are these: read-out: ED50 (the source's name). In outline: as §1
Test [11] relates to ZR-75-1. In words: Cytotoxicity against human ZR751 cells. The conditions noted are these: for EC50: read-out: ED50 (the source's name). An outline of the steps:
as §1

Test [12] can be described thus: as §3. The conditions noted are these: KBVIN, read-out: ED50 (the source's name). In outline: as §1
Test [13] is described as follows: as §2. The settings on record: KBVIN, read-out: ED50 (the source's name). In outline: as §1

Active and inactive are the calls of the source. No cut-off for these calls is given here.

For `CC1(C)CC[C@]2(C(=O)O)CC[C@]3(C)C(=CC[C@@H]4[C@@]5(C)CC[C@H](O)C(C)(C)[C@@H]5CC[C@]43C)[C@@H]2C1`, the outcome in test [1] and in [2] was inactive.

For `COc1cc(/C=C/C(C)=O)ccc1O` [DEHYDROZINGERONE], the EC50 in test [3] is 33.9 µM; in test [4], 51 µM; in [5] it was greater than 52 µM; in test [6], greater than 52 µM; in test [9], greater than 52 µM; in test [10] it was greater than 52 µM. Further, in [11], the EC50 was greater than 52 µM. For the same compound, the outcome in test [1], in test [7], in [8] and in test [2] was inactive.

For `COc1cccc(/C=C/C(=O)c2ccccc2)c1OC(=O)[C@@]1(C)CC[C@]2(C)CC[C@]3(C)C(=CC(=O)[C@@H]4[C@@]5(C)CC[C@H](O)C(C)(C)[C@@H]5CC[C@]43C)[C@@H]2C1`, the EC50 is 13.3 µM in test [3]; 14.1 µM in test [4]; greater than 14 µM in [5]; greater than 14 µM in test [6]; 9.9 µM in [7]; greater than 14 µM in [9]. Also, the values for the EC50 in test [10] and in [11] were 14.1 µM and greater than 14 µM, respectively. Further, in [8], the result was inactive.

Regarding `CCOc1cc(/C=C/C(C)=O)ccc1OC(=O)[C@@]1(C)CC[C@]2(C)CC[C@]3(C)C(=CC(=O)[C@@H]4[C@@]5(C)CC[C@H](O)C(C)(C)[C@@H]5CC[C@]43C)[C@@H]2C1`, the EC50 in [3] worked out at 1.1 µM; in test [4], 1.1 µM; in [5], 1.7 µM; in test [6] it was 5.8 µM; in test [7], 1.8 µM; in [12] it was 1.7 µM. For the same compound, the EC50 in test [9] amounted to 2.7 µM; in test [10], 3.3 µM; in test [11], 5.2 µM.

Turning to `COc1cc(/C=C/C(=O)c2ccccc2)ccc1OC(=O)[C@@]1(C)CC[C@]2(C)CC[C@]3(C)C(=CC(=O)[C@@H]4[C@@]5(C)CC[C@H](O)C(C)(C)[C@@H]5CC[C@]43C)[C@@H]2C1`, the EC50 in [3], in test [4], in test [5], in test [6], in test [9] and in test [10] was greater than 14 µM throughout. Besides, the outcome in test [7], in test [8] and in [11] was inactive.

On to `COc1cccc2c1C(=O)c1c(O)c3c(c(O)c1C2=O)C[C@@](O)(C(=O)CO)C[C@@H]3O[C@H]1C[C@H](N)[C@H](O)[C@H](C)O1` [DOXORUBICIN], for which the EC50 in test [3] amounted to 0.02 µM; in test [4], 0.04 µM; in test [5] it was 0.18 µM; in test [6], 0.15 µM; in test [7] it was 0.1 µM; in test [12], 4.97 µM. The EC50 in test [9] stood at 1.2 µM; in [10], 0.26 µM; in test [11], 0.04 µM.

For `COc1cc(/C=C/C(C)=O)ccc1OC(=O)[C@]12CCC(C)(C)C[C@H]1C1=CC[C@@H]3[C@@]4(C)CC[C@H](O)C(C)(C)[C@@H]4CC[C@@]3(C)[C@]1(C)CC2`, the result in [1] and in [2] was inactive.

In the case of `CCOc1cccc(/C=C/C(C)=O)c1OC(=O)[C@@]1(C)CC[C@]2(C)CC[C@]3(C)C(=CC(=O)[C@@H]4[C@@]5(C)CC[C@H](O)C(C)(C)[C@@H]5CC[C@]43C)[C@@H]2C1`, the EC50 in test [3] is 1.8 µM; in [4] it was 6.8 µM; in test [5] it was 3 µM; in test [6], greater than 15 µM; in test [7] it was 2.9 µM; in test [12], 13.2 µM. Besides, the figures for the EC50 in [9], in test [10] and in test [11] were 4.9 µM, 3.5 µM and 8.8 µM, respectively.

As for `COc1cc(/C=C/C(C)=O)ccc1OC(=O)[C@]12CC[C@@H](C)[C@H](C)[C@H]1C1=CC[C@@H]3[C@@]4(C)CC[C@H](O)C(C)(C)[C@@H]4CC[C@@]3(C)[C@]1(C)CC2`, the EC50 in [1] was 10.5 µM. For the same compound, the outcome in test [2] was inactive.

In the case of `COc1ccc(/C=C/C(C)=O)c(OC(=O)[C@@]2(C)CC[C@]3(C)CC[C@]4(C)C(=CC(=O)[C@@H]5[C@@]6(C)CC[C@H](O)C(C)(C)[C@@H]6CC[C@]54C)[C@@H]3C2)c1`, the EC50 in test [3] is 5.9 µM; in [4] it was 1.9 µM; in [5], 15.5 µM; in test [6] it was greater than 15 µM; in test [7], 6.2 µM; in test [12], greater than 15 µM. Besides, the values for the EC50 in test [9], in test [10] and in test [11] were 2.6 µM, 7.4 µM and greater than 15 µM, respectively.

For the compound `CC1(C)[C@@H](O)CC[C@]2(C)[C@H]3C(=O)C=C4[C@@H]5C[C@@](C)(C(=O)O)CC[C@]5(C)CC[C@@]4(C)[C@]3(C)CC[C@@H]12` [ENOXOLONE], the EC50 in [3] was greater than 21 µM; in test [4] it was greater than 21 µM; in test [6], greater than 21 µM; in test [7], greater than 21 µM; in test [12] it was greater than 21 µM; in test [9], 19.5 µM. In addition, in test [10], the EC50 was greater than 21 µM. Also, the result in test [1], in test [5], in test [2] and in test [11] was inactive.

Turning to `COc1cccc(/C=C/C(C)=O)c1OC(=O)[C@@]1(C)CC[C@]2(C)CC[C@]3(C)C(=CC(=O)[C@@H]4[C@@]5(C)CC[C@H](O)C(C)(C)[C@@H]5CC[C@]43C)[C@@H]2C1`, the EC50 was determined as 0.8 µM in test [3]; 2.8 µM in test [4]; 2.2 µM in test [5]; 3.6 µM in test [6]; 0.8 µM in test [7]; 2.8 µM in test [12]. The EC50 in [9] is 1.9 µM; in test [10] it was 1.1 µM; in [11], 3 µM.

Take `COc1ccc(/C=C/C(=O)c2ccccc2)c(OC(=O)[C@@]2(C)CC[C@]3(C)CC[C@]4(C)C(=CC(=O)[C@@H]5[C@@]6(C)CC[C@H](O)C(C)(C)[C@@H]6CC[C@]54C)[C@@H]3C2)c1`: the result in test [3], in [5] and in [11] was inactive. In addition, the EC50 in [4] was greater than 14 µM; in test [6] it was 13 µM; in [7] it was greater than 14 µM; in test [12], greater than 14 µM; in [9] it was greater than 14 µM; in test [10], greater than 14 µM.

Turning to `COc1ccc(/C=C/C(C)=O)cc1OC(=O)[C@@]1(C)CC[C@]2(C)CC[C@]3(C)C(=CC(=O)[C@@H]4[C@@]5(C)CC[C@H](O)C(C)(C)[C@@H]5CC[C@]43C)[C@@H]2C1`, the EC50 is 1.6 µM in test [3]; 6.5 µM in test [4]; 2.8 µM in [5]; 9.9 µM in [6]; 0.9 µM in [7]; 1.9 µM in test [12]. For the same compound, the results for the EC50 in test [9], in test [10] and in [11] were 2 µM, 2.8 µM and 1.9 µM, respectively.

On to `C[C@H]1[C@H](C)CC[C@]2(C(=O)O)CC[C@]3(C)C(=CC[C@@H]4[C@@]5(C)CC[C@H](O)C(C)(C)[C@@H]5CC[C@]43C)[C@H]12` [URSOLIC ACID], for which the EC50 was 8.3 µM in test [1] and 8.1 µM in [13].

In the case of `COc1cc(/C=C/C(C)=O)ccc1OC(=O)[C@@]1(C)CC[C@]2(C)CC[C@]3(C)C(=CC(=O)[C@@H]4[C@@]5(C)CC[C@H](O)C(C)(C)[C@@H]5CC[C@]43C)[C@@H]2C1`, the EC50 in test [3] came to 0.9 µM; in test [1], 1.7 µM; in test [4], 0.6 µM; in [5], 2 µM; in test [6], 3.1 µM; in [7], 1.6 µM. The EC50 in test [12] was 2.5 µM; in test [13] it was 2.8 µM; in [9], 1.7 µM; in [10] it was 1.4 µM; in [11], 2.8 µM.

Regarding `COc1ccc(/C=C/C(=O)c2ccccc2)cc1OC(=O)[C@@]1(C)CC[C@]2(C)CC[C@]3(C)C(=CC(=O)[C@@H]4[C@@]5(C)CC[C@H](O)C(C)(C)[C@@H]5CC[C@]43C)[C@@H]2C1`, the EC50 in test [3] was greater than 14 µM; in [4], 14.1 µM; in test [6], greater than 14 µM; in test [9], greater than 14 µM; in [10], 14.1 µM. Besides, the result in test [5], in [7], in [8] and in test [11] was inactive.

Regarding `CC(=O)/C=C/c1cccc(F)c1OC(=O)[C@@]1(C)CC[C@]2(C)CC[C@]3(C)C(=CC(=O)[C@@H]4[C@@]5(C)CC[C@H](O)C(C)(C)[C@@H]5CC[C@]43C)[C@@H]2C1`, the EC50 in test [3] came out at 1.3 µM; in test [4], 4.4 µM; in test [5], 3.2 µM; in test [6] it was 2.7 µM; in [7], 3 µM; in [12], 8.7 µM. Also, the EC50 in test [9] turned out to be 2.2 µM; in [10], 1.6 µM; in test [11], 2.7 µM.
